In test [1] the test system is Candida albicans. Kind of test: In vitro antimicrobial activity against Candida albicans ATCC 10231, tested at 50-0.1 ug/mL; i=Inactive at highest concentration. It is filed as functional, organism-based. The procedure, abridged:
(§1)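 Agar dilution/streak method; MIC (μg/mL) read as lowest concentration inhibiting growth. Each organism was streaked on agar plates holding serial dilutions of test agent over the range given in the line. "i" means no inhibition at the top concentration tested.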

The test system of test [2] is Klebsiella pneumoniae. Kind of test: In vitro antimicrobial activity against Klebsiella pneumoniae ATCC 10031,tested at 50-0.1 ug/mL; i=Inactive at highest concentration. It is filed as functional, organism-based. The procedure, abridged: as §1
Test [3] relates to Mycolicibacterium smegmatis. The test is described as follows: In vitro antimicrobial activity against Mycobacterium smegmatis ATCC 607,tested at 50-0.1 ug/mL. It is filed as functional. The procedure, abridged: as §1
Test [4] deals with Staphylococcus aureus. Kind of test: In vitro antimicrobial activity against, Staphylococcus aureus ATCC 13709,tested at 50-0.1 ug/mL. It is filed as functional. The procedure, abridged:
as §1

Test [5] relates to Candida albicans. The test is described as follows: In vitro antimicrobial activity against Candida albicans ATCC 10231, tested at 100-0.1 ug/mL. It is filed as functional. Put shortly: as §1
Test [6] relates to Klebsiella pneumoniae. Kind of test: In vitro antimicrobial activity against Klebsiella pneumoniae ATCC 10031,tested at 100-0.1 ug/mL; Inactive at highest concentration. It is filed as functional, organism-based. Put shortly: as §1
In test [7] the test system is L1210. Kind of test: In vitro cytotoxic activity against,L-1210 mouse lymphocytic leukemia cell culture (ATCC CCL-219). It is filed as functional, cell-based. Put shortly: (§2)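 L1210 (ATCC 219) cells: 1×10^4 cells per well seeded in DMEM with 5% bovine serum and grown 48 h at 37 °C under 5% CO2. Agent was added from a 10 mg/mL stock in 95% ethanol via 2× medium and incubated a further 48 h. The nonadherent cells were dispersed by pipetting, diluted in balanced salts solution and counted by hemocytometer or Coulter counter. IC50 is the dose giving 50% of control count.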

In test [8] the test system is Staphylococcus aureus. The test is described as follows: In vitro antimicrobial activity against, Staphylococcus aureus ATCC 13709,tested at 100-0.1 ug/mL. It is filed as functional. Put shortly: as §1
In test [9] the test system is B16. Kind of test: In vitro cytotoxic activity against,B-16 mouse melanoma (B-16). It is filed as functional, cell-based. Put shortly:
(§3)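 B16 cells: 1×10^4 cells per well seeded in DMEM with 5% bovine serum and grown 48 h at 37 °C under 5% CO2. Agent was added from a 10 mg/mL stock in 95% ethanol via 2× medium and incubated a further 48 h. Cells were detached with 0.01% trypsin/0.1% EDTA in PBS for 5 min at 37 °C and counted. IC50 is the dose giving 50% of control cell count, taken from count versus concentration plots.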

The test system of test [10] is Mycolicibacterium smegmatis. Kind of test: In vitro antimicrobial activity against Mycobacterium smegmatis ATCC 607,tested at 100-0.1 ug/mL. It is filed as functional. Put shortly: as §1
Test [11] has as its system Klebsiella pneumoniae. The test is described as follows: In vitro antimicrobial activity against Klebsiella pneumoniae ATCC 10031,tested at 100-0.1 ug/mL; i=Inactive at highest concentration. It is filed as functional, organism-based. Put shortly: as §1
In test [12] the test system is Staphylococcus aureus. The test is described as follows: In vitro antimicrobial activity against Staphylococcus aureus ATCC 13709,tested at 100-0.1 ug/mL. It is filed as functional. Put shortly: as §1
Test [13] concerns B16. Kind of test: In vitro cytotoxic activity against B-16 mouse melanoma (B-16). It is filed as functional, cell-based. The procedure, abridged:
as §3

For test [14], the system named is Candida albicans. Kind of test: In vitro antimicrobial activity against Candida albicans ATCC 10231 tested at 25-0.1 ug/mL; i=Inactive at highest concentration. It is filed as functional, organism-based. The procedure, abridged:
as §1

The test system of test [15] is Klebsiella pneumoniae. Kind of test: In vitro antimicrobial activity against Klebsiella pneumoniae ATCC 10031 tested at 25-0.1 ug/mL; i=Inactive at highest concentration. It is filed as functional, organism-based. Put shortly:
as §1

The subject of test [16] is L1210. Kind of test: In vitro cytotoxic activity against L-1210 mouse lymphocytic leukemia cell culture (ATCC CCL-219). It is filed as functional, cell-based. Put shortly:
as §2

The test system of test [17] is Mycolicibacterium smegmatis. The test is described as follows: In vitro antimicrobial activity against Mycobacterium smegmatis ATCC 607 tested at 25-0.1 ug/mL. It is filed as functional. The procedure, abridged: as §1
The test system of test [18] is Staphylococcus aureus. Kind of test: In vitro antimicrobial activity against, Staphylococcus aureus ATCC 13709 tested at 25-0.1 ug/mL. It is filed as functional. Put shortly: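 Agar-dilution/streak assay giving the MIC in μg/mL, run against S. aureus ATCC 13709 within a seven-organism panel.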
The test system of test [19] is Staphylococcus aureus. Kind of test: In vitro antimicrobial activity against, Staphylococcus aureus ATCC 13709,tested at 100-0.1 ug/mL; i=Inactive at highest concentration. It is filed as functional, organism-based. Put shortly: as §1
The species named for test [20] is Homo sapiens. Kind of test: In vitro cytotoxic activity against, human lymphoblastic leukemia cell culture (CCRF-CEM). It is filed as functional.
Test [21] concerns Klebsiella pneumoniae. Kind of test: In vitro antimicrobial activity against Klebsiella pneumoniae ATCC 10031,tested at 100-0.1 ug/mL. It is filed as functional. The procedure, abridged: as §1
Test [22] relates to Candida albicans. Kind of test: In vitro antimicrobial activity against Candida albicans ATCC 10231, tested at 100-0.1 ug/mL; i=Inactive at highest concentration. It is filed as functional, organism-based. The procedure, abridged:
as §1

In test [23] the test system is Klebsiella pneumoniae. The test is described as follows: In vitro antimicrobial activity against,Klebsiella pneumoniae ATCC 10031 tested at 100-0.1 ug/mL; i=Inactive at highest concentration. It is filed as functional, organism-based. The procedure, abridged:
as §1

Test [24] relates to Mycolicibacterium smegmatis. Kind of test: In vitro antimicrobial activity against Mycobacterium smegmatis ATCC 607 tested at 100-0.1 ug/mL; i=Inactive at highest concentration. It is filed as functional, organism-based. Put shortly: as §1
Test [25] concerns Staphylococcus aureus. Kind of test: In vitro antimicrobial activity against, Staphylococcus aureus ATCC 13709 tested at 100-0.1 ug/mL; i=Inactive at highest concentration. It is filed as functional, organism-based. Put shortly: as §1
The subject of test [26] is Staphylococcus aureus. Kind of test: In vitro antimicrobial activity against, Staphylococcus aureus ATCC 13709,tested at 50-0.1 ug/mL;. It is filed as functional. Put shortly: as §1
Test [27] has as its system Candida albicans. Kind of test: In vitro antimicrobial activity against Candida albicans ATCC 10231, tested at 25-0.1 ug/mL; i=Inactive at highest concentration. It is filed as functional, organism-based. The procedure, abridged: as §1
In test [28] the test system is Klebsiella pneumoniae. Kind of test: In vitro antimicrobial activity against Klebsiella pneumoniae ATCC 10031,tested at 25-0.1 ug/mL; i=Inactive at highest concentration. It is filed as functional, organism-based. Put shortly: as §1
For test [29], the system named is Mycolicibacterium smegmatis. Kind of test: In vitro antimicrobial activity against Mycobacterium smegmatis ATCC 607,tested at 25-0.1 ug/mL. It is filed as functional. The procedure, abridged:
as §1

Test [30] has as its system Staphylococcus aureus. The test is described as follows: In vitro antimicrobial activity against, Staphylococcus aureus ATCC 13709,tested at 25-0.1 ug/mL. It is filed as functional. The procedure, abridged:
as §1

Test [31] concerns Mycolicibacterium smegmatis. The test is described as follows: In vitro antimicrobial activity against Mycobacterium smegmatis ATCC 607,tested at 100-0.1 ug/mL; i=Inactive at highest concentration. It is filed as functional, organism-based. The procedure, abridged: as §1

Structures are written as SMILES. Converted amounts (≈) assume the structure as drawn. The source made the active and inactive calls. The calls are words filed in the database; no cut-off is given here.

As a reminder, the MIC is the least concentration at which growth counts as inhibited. On to `CC[N+](CC)(CC)Cc1cc2c(cc1OC)CCc1ccccc1-2.[Br-]`, for which the MIC result in test [1] and in [2] was “inactive” in each case. Besides, the minimum inhibitory concentration (MIC) in test [3] and in test [4] was 25 µg/mL throughout.
Consider `CCc1cc2c(cc1OC)-c1ccccc1CC2`, for which the MIC entry in [1] and in test [2] was “inactive” in each case. For the same molecule, the MIC in [3] was 3.12 µg/mL (≈ 13.1 µM); in test [4] it was 25 µg/mL (≈ 105 µM).
For orientation: IC50 means the midpoint of a concentration-inhibition curve. For `Cc1cc2c(cc1O)CCc1ccccc1-2`, the MIC in test [5] turned out to be 6.25 µg/mL (≈ 29.7 µM); in test [8] it was 25 µg/mL (≈ 119 µM); in [10], 3.12 µg/mL (≈ 14.8 µM). Moreover, the MIC result in test [6] was “inactive”. For the same molecule, the IC50 in test [7] came to 24.5 µg/mL (≈ 117 µM); in test [9], 27.5 µg/mL (≈ 131 µM).
As to `COc1ccccc1C[N+](C)(C)CSc1ccccc1.[Br-]`, the MIC in test [5] is 100 µg/mL; in test [12] it was 50 µg/mL; in [10], 50 µg/mL. The MIC result in test [11] is “inactive”.
On to `C=Cc1c(C)c(O)cc2c1-c1ccc(O)c(C)c1CC2`, for which the IC50 in test [13] turned out to be 12.5 µg/mL (≈ 46.9 µM); in test [16], 13.8 µg/mL (≈ 51.8 µM). The MIC entry in test [14] and in test [15] was “inactive” in each case. In addition, the values for the minimal inhibitory concentration (MIC) in [17] and in test [18] were 12.5 µg/mL (≈ 46.9 µM) and 25 µg/mL (≈ 93.9 µM), respectively.
Consider `COc1cc2c(cc1C)-c1ccccc1CC2`, for which the MIC in [5] stood at 100 µg/mL (≈ 446 µM); in [10], 25 µg/mL (≈ 111 µM). For the same molecule, the MIC entry in test [11] and in test [19] was “inactive” each time.
Take `COc1cc2c(cc1C[N+](C)(C)CSc1ccccc1)-c1ccccc1CC2.[Br-]`: the MIC came out at 12.5 µg/mL in test [5], 25 µg/mL in test [21], 1.56 µg/mL in [8] and 1.56 µg/mL in [10]. In addition, the IC50 came to 1.4 µg/mL in [20], 3.7 µg/mL in test [7] and 0.5 µg/mL in [9].
For `Cc1cc2c(cc1O)CCc1c-2ccc(O)c1C`, the MIC was found to be 50 µg/mL (≈ 208 µM) in [5], 50 µg/mL (≈ 208 µM) in [21], 12.5 µg/mL (≈ 52 µM) in test [8] and 6.25 µg/mL (≈ 26 µM) in test [10]. Further, the half-inhibitory concentration (IC50) in [20] was found to be 9.3 µg/mL (≈ 38.7 µM); in [7], 10.2 µg/mL (≈ 42.4 µM); in test [9], 17.5 µg/mL (≈ 72.8 µM).
Consider `COc1cc2c(cc1C[N+](C)(C)CSc1ccccc1)-c1ccc(OC)c(C)c1CC2.[Br-]`, for which the MIC in test [5] came out at 3.12 µg/mL; in test [21], 12.5 µg/mL; in test [8] it was 1.56 µg/mL; in test [10], 1.56 µg/mL. The IC50 in [20] stood at 0.9 µg/mL; in [7], 1.3 µg/mL; in test [9], 0.3 µg/mL.
Consider `C=Cc1c(C)c(OC)cc2c1-c1ccc(OC)c(C)c1CC2`, for which the MIC entry in [22], in test [23], in test [24] and in [25] was “inactive” in each case.
In the case of `COC(=O)c1cc2c(cc1OC)CCc1ccccc1-2`, the MIC result in test [1] and in test [2] was “inactive” each time. The MIC is 25 µg/mL (≈ 93.2 µM) in [3] and 50 µg/mL (≈ 186 µM) in [26].
As to `COc1cc2c(cc1C[N+](C)(C)CSc1ccccc1)CCc1ccccc1-2.[Br-]`, the MIC entry in [27] and in test [28] was “inactive” in each case. The minimum inhibitory concentration (MIC) in test [29] came out at 3.12 µg/mL; in test [30] it was 6.25 µg/mL.
Turning to `COc1cc2c(cc1C)-c1ccc(OC)c(C)c1CC2`, the MIC result in test [22], in [11], in test [31] and in test [19] was “inactive” in each case.

These data come from ChEMBL document CHEMBL1122829, “Antimicrobial and cytotoxic properties of 9,10-dihydrophenanthrenes: structure-activity studies on juncusol” (J Med Chem, 1985).
